Here are results for 14 molecules from paper PMC2659725 (Archives of biochemistry and biophysics, 2009).

pIC50, pKd: −log10 of the molar value. “Also recorded” adds a separate entry of the source. Where two headings read alike, the source gives them in different places.

Assay [1] concerns the target tubulin (Bos taurus, UniProt P81947+Q6B856). The class given is biochemical, bovine. The conditions noted are these: for Effect on paclitaxel-induced tubulin assembly: 30 μM tubulin, 30 μM paclitaxel.
In the next assay the target is tubulin with MAPs (Bos taurus, UniProt P81947+Q6B856). Nature of the assay: Paclitaxel-induced tubulin assembly with heat-treated MAPs. The class given is biochemical, bovine.
In assay [2] the test system is tubulin. Nature of the assay: Critical concentration of tubulin for paclitaxel-induced assembly. The class given is biochemical, bovine. The conditions noted are these: 10 μM paclitaxel. Summed up:
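Bovine brain tubulin, MAP-free, carrying E-site GDP and N-site GTP, with no exogenous GTP or Mg2+. Assay buffer 0.1 M Mes (pH 6.9) with 10 μM paclitaxel, plus heat-treated MAPs or MAPs with GTP where indicated. Components mixed at 0 °C, held 2 min, jumped to 30 °C and followed about 30 min. Turbidity read at 350 nm.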

Assay [3] concerns tubulin. The conditions noted are these: paclitaxel, 37 °C, cited from earlier work.
The target of a further assay is tubulin E-site. The conditions noted are these: read-out: Kd for GDP binding to the E-site; cited from earlier work.
Assay [4] has as its system taxoid site of microtubules. Nature of the assay: Displacement of a fluorescent taxoid analog from microtubules. The format is binding. The conditions noted are these: fluorescence anisotropy; personal communication, Dr. Fernando Díaz.
In the next assay the target is microtubules (Bos taurus, UniProt P81947+Q6B856). Nature of the assay: Lengths of paclitaxel-induced microtubules by electron microscopy. The conditions noted are these: for Mean microtubule length ± SD, Average / Mean microtubule length ± SD, Experiment I / Mean microtubule length ± SD, Experiment II: paclitaxel-induced microtubules. The format is biochemical, bovine. Summed up: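 Paclitaxel-induced polymers were formed with GDP at the stated levels and monitored turbidimetrically. Samples were placed on carbon-coated formvar copper grids and stained with 1% uranyl acetate. Lengths were measured from EM negatives.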

Assay [5] has as its system subtilisin-treated tubulin. Nature of the assay: Paclitaxel-induced assembly of subtilisin-treated tubulin. The format is biochemical, bovine. The conditions noted are these: same tubulin concentration (10 μM).

tubulin (Bos taurus, UniProt P81947+Q6B856), sequence (P81947 whole entry): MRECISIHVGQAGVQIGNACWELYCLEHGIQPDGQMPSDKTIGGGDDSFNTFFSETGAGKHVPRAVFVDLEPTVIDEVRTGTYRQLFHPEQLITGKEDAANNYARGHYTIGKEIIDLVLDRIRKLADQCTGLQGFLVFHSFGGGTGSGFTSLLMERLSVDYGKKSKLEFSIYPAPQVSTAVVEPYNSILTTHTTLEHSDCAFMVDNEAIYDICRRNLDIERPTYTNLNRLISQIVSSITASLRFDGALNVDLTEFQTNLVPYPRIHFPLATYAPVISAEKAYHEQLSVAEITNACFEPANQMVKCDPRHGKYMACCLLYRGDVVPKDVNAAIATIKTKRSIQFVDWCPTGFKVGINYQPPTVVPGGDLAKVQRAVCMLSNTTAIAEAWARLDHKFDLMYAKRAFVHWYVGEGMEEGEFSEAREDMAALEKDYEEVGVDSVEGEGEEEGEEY
tubulin (Bos taurus, UniProt P81947+Q6B856), sequence (Q6B856 whole entry): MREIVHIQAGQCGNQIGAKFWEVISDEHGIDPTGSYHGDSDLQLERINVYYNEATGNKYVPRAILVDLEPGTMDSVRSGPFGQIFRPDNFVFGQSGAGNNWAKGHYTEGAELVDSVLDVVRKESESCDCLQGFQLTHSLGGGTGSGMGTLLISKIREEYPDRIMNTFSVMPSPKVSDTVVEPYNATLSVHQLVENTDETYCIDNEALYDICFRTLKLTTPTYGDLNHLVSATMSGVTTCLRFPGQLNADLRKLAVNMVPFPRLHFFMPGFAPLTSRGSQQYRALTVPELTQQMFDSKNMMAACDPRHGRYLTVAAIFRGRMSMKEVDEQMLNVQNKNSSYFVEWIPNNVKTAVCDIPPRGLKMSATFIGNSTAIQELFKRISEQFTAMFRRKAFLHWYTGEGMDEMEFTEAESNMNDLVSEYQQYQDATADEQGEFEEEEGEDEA
microtubules, sequence (P81947 whole entry): as the sequence (P81947 whole entry) above
microtubules, sequence (Q6B856 whole entry): as the sequence (Q6B856 whole entry) above
tubulin with MAPs, sequence (P81947 whole entry): as the sequence (P81947 whole entry) above
tubulin with MAPs, sequence (Q6B856 whole entry): as the sequence (Q6B856 whole entry) above

Turning to `Nc1ncnc2c1ncn2[C@@H]1O[C@H](COP(=O)(O)OP(=O)(O)OP(=O)(O)O)[C@@H](O)[C@H]1O` [ATP], the “Effect on paclitaxel-induced tubulin assembly” value (“Effect” for short) at tubulin [1] (no exogenous GTP) was “weak inhibitory effect; also recorded: extensive inhibition; also recorded: inhibited”.

With `Nc1ccn([C@@H]2O[C@H](COP(=O)(O)OP(=O)(O)OP(=O)(O)O)[C@@H](O)[C@H]2O)c(=O)n1` [CTP], the “Effect” value at tubulin [1] (no exogenous GTP) was “Still weaker effects”.

`COc1cc([C@@H]2c3cc4c(cc3[C@H](O)[C@H]3COC(=O)[C@H]23)OCO4)cc(OC)c1OC` [podophyllotoxin, Podophyllotoxin]: the pIC50 (in general, the IC50 on a negative log10 scale, so that one unit is a factor of ten) against tubulin with MAPs is more than 5.30.

As to `O=c1[nH]cnc2c1ncn2[C@@H]1O[C@H](COP(=O)(O)OP(=O)(O)OP(=O)(O)O)[C@@H](O)[C@H]1O` [ITP], the “Effect” value at tubulin [1] (no exogenous GTP) is listed as “stimulatory”.

For `Nc1ncnc2c1ncn2[C@@H]1O[C@H](COP(=O)(O)OP(=O)(O)O)[C@@H](O)[C@H]1O` [ADP], at tubulin [1] (no exogenous GTP), the “Effect” value is on record as “had any inhibitory effect, nor did”.

Regarding `CC(=O)O[C@H]1C(=O)[C@@]2(C)[C@H]([C@H](OC(=O)c3ccccc3)[C@]3(O)C[C@H](OC(=O)[C@H](O)[C@@H](NC(=O)c4ccccc4)c4ccccc4)C(C)=C1C3(C)C)[C@]1(OC(C)=O)CO[C@@H]1C[C@@H]2O` [paclitaxel, Paclitaxel], the “Reduction in critical concentration by subtilisin treatment” value with tubulin [2] (15 μM to 1.6 μM) is reported as approximately 10 fold. Besides, the “Critical concentration of tubulin” value in the assay on tubulin [2] (30 °C, MAPs alone added) is “about 3.5 μM”; with tubulin [2] (both MAPs and GTP added), “less than 1 μM”; in the assay with tubulin [3] (no GTP, no MAPs, obtained previously), 22 to 28 µM; in the assay on tubulin [3] (with MAPs, different protein preparations), 2 to 5 µM. Moreover, in the assay on tubulin [2] (subtilisin-treated tubulin), the “Critical concentration of subtilisin-treated tubulin” value turned out to be 1.6 µM. Also, at tubulin [1] (tubulin and paclitaxel both at 10 μM, no GTP, no MAPs), the “Extent of tubulin assembly” value was “negligible assembly”.

Consider `O=c1[nH]cnc2c1ncn2[C@@H]1O[C@H](COP(=O)(O)OP(=O)(O)O)[C@@H](O)[C@H]1O` [IDP], for which the “Effect” value at tubulin [1] (no exogenous GTP) is reported as “had any inhibitory effect, nor did”.

With `O=c1[nH]c(=O)c2ncn([C@@H]3O[C@H](COP(=O)(O)OP(=O)(O)OP(=O)(O)O)[C@@H](O)[C@H]3O)c2[nH]1` [XTP], at tubulin [1] (no exogenous GTP), the “Effect” value is recorded as “stimulatory”.

`COc1cc2cc(c1Cl)N(C)C(=O)C[C@H](OC(=O)[C@H](C)N(C)C(C)=O)[C@]1(C)O[C@H]1[C@H](C)[C@@H]1C[C@@](O)(NC(=O)O1)[C@H](OC)/C=C/C=C(\C)C2` [maytansine]: the pIC50 against tubulin with MAPs and on tubulin [1] was more than 5.30 throughout.

On to `Nc1nc2c(ncn2[C@@H]2O[C@H](COP(=O)(O)OP(=O)(O)O)[C@@H](O)[C@H]2O)c(=O)[nH]1` [GDP], for which the pKd (in general, the Kd on a negative log10 scale, so that one unit is a factor of ten) at tubulin E-site is 7.22 to 7.70. Moreover, the “Displacement of fluorescent taxoid analog from microtubules” value in assay [4] was “unable to displace the fluorescent taxoid”. Further, the “Mean microtubule length ± SD, Average” value at microtubules (5 μM GDP) amounted to 2.8 ± 2.1 μm; at microtubules (10 μM GDP), 2.8 ± 2.1 μm; on microtubules (50 μM GDP) it was 2.7 ± 2.4 μm. For the same molecule, the figures for the “Mean microtubule length ± SD, Experiment I” value on microtubules (5 μM GDP), at microtubules (10 μM GDP) and on microtubules (50 μM GDP) were 3.7 ± 2.2 μm, 3.5 ± 2.3 μm and 4.5 ± 3.2 μm, respectively. Besides, the “Mean microtubule length ± SD, Experiment II” value on microtubules (5 μM GDP) is listed as 2.1 ± 1.5 μm; at microtubules (10 μM GDP), 2.2 ± 1.6 μm; on microtubules (50 μM GDP), 2.0 ± 1.5 μm. In addition, the “Change in average microtubule length” value on microtubules (whatever the GDP concentration (5-50 μM)) was “essentially no change”. Also, the “IC50 with subtilisin-treated tubulin lower than value obtained with MAPs” value in assay [5] is listed as “about 40%”. The “Effect” value is reported as “significant inhibitory effect” on tubulin [1] (5 μM GDP) and “almost totally eliminated” on tubulin [1] (100 μM GDP). Further, the “Increase of the IC50 when 2 mM MgCl2 was added” value at tubulin [1] (57 vs 15 μM) is approximately 4 fold.

With `Nc1ccn([C@@H]2O[C@H](COP(=O)(O)OP(=O)(O)O)[C@@H](O)[C@H]2O)c(=O)n1` [CDP], the “Effect” value at tubulin [1] (no exogenous GTP) is given as “had any inhibitory effect, nor did”.

With `Nc1nc2c(ncn2[C@@H]2O[C@H](COP(=O)(O)OP(=O)(O)OP(=O)(O)O)[C@@H](O)[C@H]2O)c(=O)[nH]1` [GTP], on tubulin [1] (no exogenous GTP), the “Effect” value is recorded as “enhancing assembly”.

Turning to `O=c1ccn([C@@H]2O[C@H](COP(=O)(O)OP(=O)(O)O)[C@@H](O)[C@H]2O)c(=O)[nH]1` [UDP], the “Effect” value on tubulin [1] (no exogenous GTP) was “had any inhibitory effect, nor did”.

As for `O=c1ccn([C@@H]2O[C@H](COP(=O)(O)OP(=O)(O)OP(=O)(O)O)[C@@H](O)[C@H]2O)c(=O)[nH]1` [UTP], the “Effect” value at tubulin [1] (no exogenous GTP) is given as “stimulatory”.
